Bioassay records deposited in PubChem BioAssay by several laboratories.
This is a sample that favours compounds with a hit; in the whole collection about 2.1% have one here.
Runt-CBFb FRET – Runt domain-CBFb interaction inhibition; Q01196+Q13951; Cerulean-Runt/Venus-CBFb FRET ratio 530/480, 1 h; inhibition, % at 20 µM; 220,000 compounds, 0.46% hits;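 active = inhibition over about 50% at 20 µM in the single-dose screen, limit read from the data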
Target sequence (Q01196 whole entry, looked up, the tested form may be a part): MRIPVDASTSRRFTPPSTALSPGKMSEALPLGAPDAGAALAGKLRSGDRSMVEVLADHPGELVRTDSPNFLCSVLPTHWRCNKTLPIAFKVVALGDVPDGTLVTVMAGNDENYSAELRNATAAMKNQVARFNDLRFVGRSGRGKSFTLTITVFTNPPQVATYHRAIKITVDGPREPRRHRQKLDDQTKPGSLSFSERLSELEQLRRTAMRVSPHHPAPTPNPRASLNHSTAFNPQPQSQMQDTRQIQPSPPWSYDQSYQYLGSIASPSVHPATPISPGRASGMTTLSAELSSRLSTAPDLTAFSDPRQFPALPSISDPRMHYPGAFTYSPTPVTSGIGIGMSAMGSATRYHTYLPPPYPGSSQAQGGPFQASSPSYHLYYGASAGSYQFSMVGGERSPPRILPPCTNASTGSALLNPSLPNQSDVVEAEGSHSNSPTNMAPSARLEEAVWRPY
Target sequence (Q13951 whole entry, looked up, the tested form may be a part): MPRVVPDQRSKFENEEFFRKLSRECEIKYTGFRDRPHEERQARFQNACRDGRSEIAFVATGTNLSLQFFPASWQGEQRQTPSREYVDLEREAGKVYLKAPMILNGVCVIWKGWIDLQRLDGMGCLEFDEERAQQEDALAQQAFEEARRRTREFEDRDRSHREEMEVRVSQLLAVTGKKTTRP
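test system = Cerulean-tagged RUNX1 Runt domain (FRET donor) fusion protein | reagent = Venus-CBFb binding partner, 100 nM | incubation = protein complex preformed 1 h, compound exposure 1 h, room temperature, dark | detection = FRET fluorescence | read-out basis = loss of energy transfer signal | controls = 5 µM unlabeled CBFb as full-inhibition high control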
RanGTP-Imp inh – disruptors of Ran-importin-beta complex formation – biochemical, FRET, CFP-Ran, YFP-importin-beta, homogeneous, primary screen; AID 2216; cell-free CFP-Ran/YFP-importin-beta FRET ratio; 300,000 compounds, 1.1% hits; inhibition, % (concentration not given with the values);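 active = more than half of the replicate wells show a fall in the fluorescence ratio signal beyond about 16%, limit read from the data, passing the limit was not always enough; inconclusive = exactly half of the replicate wells pass the set limit; inactive = fewer than half of replicates pass the limit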
KLK7 zymogen act – proKLK7 (human) activation, primary screen; 370,000 compounds, 0.9% hits; AID 652039; activation, % at 7 µM; purified proKLK7, EDANS-DABCYL substrate fluorescence; 100% is mature enzyme control, 0% vehicle;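 active = activation above the mean of all tested compounds plus 3 SD, computed per campaign excluding outliers beyond control limits, cut at about 13% in these data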
MEX-5 binding – C. elegans MEX-5 TCR-2 RNA binding activity | Q9XUB2 | MEX-5/FITC-TCR2 RNA binding, fluorescence polarization; active compounds read low | activity score (negative = inhibition of binding), % at 10 µM | 300,000 compounds, 0.38% hits | AID 1832;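 active = inhibition past about -25% in most replicates, and total fluorescence under double the plate's negative control median, limit read from the data; inconclusive = replicates evenly split on the limit, or fluorescence at least double controls; inactive = too little inhibition in most replicates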
Runt-SMMHC FRET – inhibitors of human RUNX1 Runt domain binding to CBFb-SMMHC | Q01196+Q13951 | Cerulean-Runt/Venus-CBFb-SMMHC FRET ratio 530/480, 1 h | inhibition, % at 20 µM | 220,000 compounds, 0.74% hits;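 active = mean inhibition across duplicate retests at 20 µM reaching about 50%, limit read from the data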;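 also: inhibitors lower the FRET ratio by blocking Runt binding to CBFb-SMMHC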
KLK7 act conf – confirmation of human kallikrein-7 zymogen activators | 3,200 compounds, 68% hits | shares compounds with KLK7 zymogen act | purified proKLK7, EDANS-DABCYL substrate fluorescence; scaled: vehicle 0, mature enzyme 100 | activation, % at 7 µM;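 active = activation, as change over the incubation, above the mean of all tested compounds plus 3 SD, cut at about 13% in these data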
EDANS-DABCYL int – counter-screen for kallikrein-7 activators: EDANS-DABCYL optical interference; EDANS-DABCYL substrate fluorescence interference, no enzyme, 4 h; solvent 0%, active enzyme control 100%; shares compounds with KLK7 zymogen act; activation, % at 7 µM; 3,200 compounds, 80% hits;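 active = activation above the all-compound mean plus 3 SD, ignoring values outside control-based bounds, cut at about 4.8% in these data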;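 also: value is the 4 h activation minus the activation read at time zero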
Numbers stand for hits; – = inactive; ? = inconclusive; · = no result given.

SMILES | Runt-CBFb FRET | RanGTP-Imp inh | KLK7 zymogen act | MEX-5 binding | Runt-SMMHC FRET | KLK7 act conf | EDANS-DABCYL int
CC(C)(C)NC(=O)Nc1ccc2nccnc2c1 | – | – | 64 | – | – | 70 | 77
O=C(Nc1ccccc1F)c1cc2c(s1)-c1ccccc1S(=O)(=O)C2 | – | – | 89 | – | – | 60 | 93
Cc1ccc(Nc2nc(N)nc(CCl)n2)cc1 | – | – | – | – | – | · | ·
CC(CC(=O)c1ccc(F)cc1)N1CCN(c2ccccc2)CC1 (centres undefined) | · | · | – | · | · | · | ·
CCOC(=O)N(C)c1c(CC)nc2c(OCc3cc(Cl)cc(Cl)c3)cccn12 | · | · | – | · | · | · | ·
Cc1cc(OCC(=O)OCC(=O)c2c(N)n(C)c(=O)n(C)c2=O)ccc1Cl | · | · | – | · | · | · | ·
CC(=O)Oc1ccc2c(C)cc(=O)oc2c1 | – | – | 60 | – | – | 540 | 531
O=C(CCc1ccccc1)N[C@H]1[C@@H](OC(=O)c2cccnc2)CCC[C@]12C(=O)N(Cc1ccccc1)c1ccccc12 | · | · | – | · | · | · | ·
O=C(O)c1ccc(N=Nc2c(O)[nH]c3ccc(Br)cc23)cc1 | · | – | – | – | · | · | ·
COc1ccc(OC)c(/C=N/NC(=S)NCCc2ccccc2)c1 | · | – | – | – | · | · | ·
O=C(O)c1cccc(-c2ccc(/C=N/Nc3ccc([N+](=O)[O-])cc3)o2)c1 | – | – | – | – | – | · | ·
COc1ccc(/C=N/NC(=O)CCSc2nc3ccccc3s2)cc1OC | – | – | – | – | – | · | ·
O=C(OC1CCOC1=O)C1CCN(S(=O)(=O)c2ccccc2)CC1 (centres undefined) | · | · | – | · | · | · | ·
Fc1ccc(Br)cc1C1C=C(c2ccc(Br)s2)Nc2ncnn21 (centres undefined) | – | – | · | – | – | · | ·
COc1ccc(CCN2CCC(Nc3nc4ccccc4n3Cc3ccc(F)cc3)CC2)cc1 | – | – | – | – | – | · | ·
NC(=O)CC1(c2ccccc2)CCCCC1 | · | · | – | · | · | · | ·
CCNC(=O)Nc1ccc2c(c1)c(=O)n(C)n2Cc1ccc(Cl)cc1 | · | · | 28 | · | · | 16 | 26
CN(C)C(=O)c1cccc(-c2cnc3cccnn23)c1 | · | · | 45 | · | · | 59 | 59
N#Cc1ccccc1NC(=S)NC(=O)c1cccs1 | · | ? | 14 | – | · | 14 | 16
COc1cc2cncc(Cc3ccccc3)c2cc1O | · | · | 22 | · | · | 17 | 21
NC(=O)c1ccsc1NC(=O)COC(=O)c1cc(Cl)ccc1O | · | – | 76 | – | · | 90 | 91
Cn1c(C(=O)O)cc2c(=O)n3ccccc3nc21 | – | – | 58 | – | 78 | 71 | 79
COC(=O)C1=C(C)N(CCCC(=O)O)C(=O)NC1c1cc2c(cc1[N+](=O)[O-])OCO2 (centres undefined) | – | – | 13 | – | – | 13 | 14
CC1CN(Cc2c(O)ccc3c(=O)c(-c4ccccc4)coc23)CC(C)O1 (centres undefined) | · | – | 82 | – | · | 27 | 26
CCc1cc(=O)oc2c(C)c(O)c(CN(C)C)cc12 | – | 38 | 65 | – | 62 | 58 | 67
SMILES | Runt-CBFb FRET | RanGTP-Imp inh | KLK7 zymogen act | MEX-5 binding | Runt-SMMHC FRET | KLK7 act conf | EDANS-DABCYL int
CC(=O)Nc1cccc(C(=O)NNC(=O)c2n[nH]c(=O)c3ccccc23)c1 | · | · | – | · | · | · | ·
N/C(=N\OC(=O)c1ccccc1)C(C(=O)NOC(=O)c1ccccc1)C1CCCCC1 (centres undefined) | · | · | – | · | · | · | ·
COc1ccc(/C(C)=N/NC(=O)c2sccc2-n2cccc2)cc1 | – | – | – | – | – | · | ·
CCCn1c(-c2ccc[nH]c2=O)nc2cc(C)c(C)cc21 | – | – | 18.4 | – | – | 38.1 | 40.5
CCOC(=O)C1=C(C)OC(N)=C(C#N)C1c1cc2c(cc1[N+](=O)[O-])OCO2 (centres undefined) | – | – | 29 | – | – | 15 | 15
S=C(Nc1cc(Cl)cc(Cl)c1)N1CCN(c2ccccn2)CC1 | · | · | – | · | · | · | ·
O=C(COC(=O)/C=C/c1ccc(Cl)cc1)NC1CCCCCC1 | · | · | – | · | · | · | ·
CCOc1cc2c(C#N)c(N3CCCCC3)nc(N)c2c(N)n1 | – | – | – | – | – | · | ·
CCOC(=O)N1CCN(C(=O)c2cccn3c(=O)c4sccc4nc23)CC1 | – | · | 73 | · | – | 63 | 69
Cc1snc(SCC(=O)c2ccc(F)cc2)c1C#N | – | – | – | – | – | · | ·
O=C(NNS(=O)(=O)c1ccccc1[N+](=O)[O-])c1cc2ccccc2cc1O | · | – | 14 | – | · | 22 | 20
CC1CCc2[nH]c3ccc(C(=O)NCCCOC(C)C)cc3c2C1 (centres undefined) | – | 22 | 14 | – | – | – | 12
CCCCN(CC)CCNC(=O)CCC(=O)Nc1ccc2nc(N3CCN(C)CC3)cc(C)c2c1 | – | – | 78 | – | – | 106 | 115
Cn1c(=O)c2cc(NC(=O)CCc3cccnc3)ccc2n1Cc1ccc(F)cc1 | · | · | 13 | · | · | – | 14
CCOC(=O)c1cc(-c2cccs2)nc2onc(C)c12 | – | ? | 18 | – | – | – | –
CC1=CC2=C(C=O)C(=O)C(C)(O)C(O)C2=CO1 (centres undefined) | · | · | 21.4 | · | · | 29.3 | 27.0
CCOC(=O)c1cc2c(=O)n3cccc(C)c3nc2n(CC(C)C)c1=NC(=O)c1ccco1 | – | 163.8 | 74.1 | – | 88.1 | – | 5.7
CCOC(=O)C[n+]1ccc2c([nH]c3ccccc32)c1C | · | – | 36 | – | · | 47 | 72
O=C1c2cnc3ncnn3c2CC2c3ccccc3CCN12 (centres undefined) | – | – | 101 | – | – | 195 | 179
COc1ccc(-c2cc3nc[nH]c(=O)c3s2)cc1 | – | – | 41 | – | – | – | 15
CC(=O)Nc1ccc(CN2C(=O)C(C)(C)ON=C2c2ccc(NC(C)=O)cc2)cc1 | · | · | – | · | · | · | ·
COC(=O)C1=CN(Cc2ccc(OC)cc2)C=C(C(=O)OC)C1c1cc(OC)c(OC)c(OC)c1 | · | – | · | – | · | · | ·
CC1=C(C(=O)N2CCCCCC2)CC(CC(=O)NCCCN(C)C)C(=O)N1Cc1ccc(C(C)(C)C)cc1 (centres undefined) | · | · | – | · | · | · | ·
COc1ccc(-c2cc(C(F)(F)F)n3nc(C(=O)O)nc3n2)cc1 | – | – | – | – | – | · | ·
